# Experimental data from different studies.
# Compare with care: the assays were run in different laboratories.
# Target: Activin receptor type-1 (ACVR1, Homo sapiens, UniProt Q04771)
# Sequence (Q04771 21-509, as in one of the studies): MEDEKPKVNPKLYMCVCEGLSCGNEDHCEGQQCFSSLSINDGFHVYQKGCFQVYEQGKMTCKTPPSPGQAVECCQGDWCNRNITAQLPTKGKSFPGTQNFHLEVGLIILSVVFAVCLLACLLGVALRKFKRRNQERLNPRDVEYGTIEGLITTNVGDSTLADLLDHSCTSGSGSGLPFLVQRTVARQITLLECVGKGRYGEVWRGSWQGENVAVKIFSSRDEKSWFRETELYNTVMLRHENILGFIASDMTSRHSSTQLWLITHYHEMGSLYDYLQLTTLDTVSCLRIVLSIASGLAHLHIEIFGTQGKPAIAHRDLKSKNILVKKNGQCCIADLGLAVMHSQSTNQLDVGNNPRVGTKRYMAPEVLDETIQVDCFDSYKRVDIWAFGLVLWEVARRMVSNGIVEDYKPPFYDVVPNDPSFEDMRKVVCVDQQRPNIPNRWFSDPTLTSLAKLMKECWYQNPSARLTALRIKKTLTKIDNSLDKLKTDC
SMILES,observed,mode,method,tested at,measurement,value
CO[C@@H]1[C@H](N(C)C(=O)c2ccccc2)C[C@H]2O[C@]1(C)n1c3ccccc3c3c4c(c5c6ccccc6n2c5c31)C(=O)NC4,enzyme activity,inhibitor,,1 µM,inhibition,0%
CC(C)S(=O)(=O)c1ccc2nccc(Nc3ccc4sc(C5CCCC5)nc4c3)c2c1,enzyme activity,inhibitor,,1 µM,activity vs control,111%
COc1ccc2[nH]c3c4[nH]c5ccc(OC)cc5c4c4c(c3c2c1)C(=O)NC4=O,binding,,competition with immobilised ligand,1 µM,remaining binding,77%
C=CC(=O)N1CCC([C@@H]2CCNc3c(C(N)=O)c(-c4ccc(Oc5ccccc5)cc4)nn32)CC1,cell-free assay,,,1 µM,inhibition,13%
CN1CCN(C(=O)c2ccc(NC(=O)Nc3ccc(N(C)c4ccnc(Nc5ccc(CS(C)(=O)=O)cc5)n4)cc3)cc2)CC1,binding,,competition with immobilised ligand,1 µM,remaining binding,28%
CCCCC(=O)Nc1ccc(-c2ccc3ncn(CCC)c(=O)c3c2)cn1,binding,,competition with immobilised ligand,0.5 µM,remaining binding,100%
COc1ccc2oc(-c3ccc4nc(N)oc4c3)c/c(=N\c3ccccc3NC(=O)CCN)c2c1,binding,,,1 µM,remaining binding,104%
C1=C/COCc2cc(ccc2OCCN2CCCC2)Nc2nccc(n2)-c2cccc(c2)COC/1,binding,,,0.1 µM,remaining binding,3.7%
